Data as given in ChEMBL document CHEMBL3585274, “Antiviral Activity of Diterpene Esters on Chikungunya Virus and HIV Replication” (J Nat Prod, 2015).

Key:
Chikungunya virus = experiment: Antiviral activity against chikungunya virus Indian ocean strain 899 infected in Vero cells assessed as virus-induced cytopathic effect after 6 to 7 days; format: functional, cell-based; conditions: Indian ocean strain 899, Vero
[1] = Selectivity index, CC50 for african green monkey Vero cells to EC50 for chikungunya virus Indian ocean strain 899; format: toxicity, cell-based; conditions: read-out: Ratio CC50/EC50
[2] = test system: Human immunodeficiency virus 1; experiment: Antiviral activity against HIV1 3B infected in MT4 cells assessed as cell viability after 5 days by MTT assay; format: functional, organism-based; conditions: Human immunodeficiency virus 1, 3B, MT4, 120 h
Summary of the method: (§1)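 MT-4 cells ([…] cells/mL suspension) infected with HIV-1 IIIB or HIV-2 ROD at 100−300 CCID50, with mock-infected wells run in parallel. Serial 5-fold compound dilutions in triplicate wells. Viability by MTT after 5 days, absorbance at 540 and 690 nm, median OD of three wells. Median ± median absolute deviation from ≥3 independent assays.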

[3] = Selectivity index, CC50 for african green monkey Vero cells to EC50 for HIV1 3B; format: toxicity, cell-based; conditions: read-out: Ratio CC50/EC50
Summary of the method: (§2)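 SI = CC50 in Vero cells ÷ EC50 against HIV-1 IIIB or HIV-2 ROD. CC50 is the 50% antimetabolic concentration from MTS dose−response in Vero. EC50 is from the MT-4/MTT 5-day antiviral assay.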

[4] = test system: Human immunodeficiency virus 2; experiment: Antiviral activity against HIV2 ROD infected in MT4 cells assessed as cell viability after 5 days by MTT assay; format: functional, organism-based; conditions: Human immunodeficiency virus 2, ISOLATE ROD, MT4, 120 h; summary of the method: as §1
[5] = Selectivity index, CC50 for african green monkey Vero cells to EC50 for HIV2 ROD; format: toxicity, cell-based; conditions: read-out: Ratio CC50/EC50; summary of the method: as §2

SMILES | EC50 (Chikungunya virus) | selectivity ratio [1] | EC50 [2] | selectivity ratio [3] | EC50 [4] | selectivity ratio [5]
COc1cc(CC(=O)OCC2=C[C@H]3[C@@H]4C(C)(C)[C@]4(OC(C)=O)[C@H](OC(=O)Cc4ccccc4)[C@@H](C)[C@]3(O)[C@@H]3C=C(C)C(=O)[C@@]3(O)C2)ccc1O | 1700 nM | 14.2 | 750 nM | 23 | 80 nM | –
CC(=O)O[C@@H]1[C@@H](C)[C@@]2(O)[C@@H](C=C(CO)C[C@]3(O)C(=O)C(C)=C[C@@H]23)[C@@H]2C(C)(C)[C@]12OC(C)=O | 9400 nM | 4.2 | 4800 nM | > 59 | 1000 nM | –
CCCCCCCCCC(=O)O[C@@H]1[C@@H](C)[C@@]2(O)[C@@H](C=C(CO)C[C@@]3(O)C(=O)C(C)=C[C@@H]23)[C@@H]2C(C)(C)[C@]12OC(=O)CCCCCCCCC | 1500 nM | 2.2 | > 16000 nM | – | > 16000 nM | –
CC(=O)O[C@@]12[C@H](O)[C@@H](C)[C@@]3(O)[C@@H](C=C(CO)C[C@]4(O)C(=O)C(C)=C[C@@H]34)[C@@H]1C2(C)C | > 174000 nM | – | > 217000 nM | 1 | 101000 nM | –
CC1=C[C@]23C(=O)[C@@H](C=C(COC(=O)c4ccccc4)[C@@H](O)[C@]2(O)[C@H]1OC(=O)c1ccccc1)[C@H]1[C@@H](C[C@H]3C)C1(C)C | 1200 nM | 6.4 | 27 nM | 3400 | 9 nM | –
CCCCCCCCCCCCCC(=O)O[C@@H]1[C@@H](C)[C@@]2(O)[C@@H](C=C(CO)C[C@@]3(O)C(=O)C(C)=C[C@@H]23)[C@@H]2C(C)(C)[C@]12OC(C)=O | – | 1.9 | > 18000 nM | – | > 17000 nM | –
CCCC(=O)O[C@@H]1[C@@H](C)[C@@]2(O)[C@@H](C=C(CO)C[C@]3(O)C(=O)C(C)=C[C@@H]23)[C@@H]2C(C)(C)[C@]12OC(=O)CCC | 1800 nM | 2.1 | 79 nM | 3160 | 14 nM | –
CC(=O)O[C@@H]1[C@@H](C)[C@@]2(O)[C@@H](C=C(CO)C[C@]3(O)C(=O)C(C)=C[C@@H]23)[C@@H]2C(C)(C)[C@]12O | > 245000 nM | 0.8 | > 307000 nM | > 1 | > 307000 nM | –
CCCCCCCCCC(=O)O[C@@H]1[C@@H](C)[C@@]2(O)[C@@H](C=C(CO)C[C@]3(O)C(=O)C(C)=C[C@@H]23)[C@@H]2C(C)(C)[C@]12O | 4900 nM | 1.5 | 4900 nM | 4 | 2000 nM | –
CCCC(=O)O[C@@]12[C@H](O)[C@@H](C)[C@@]3(O)[C@@H](C=C(CO)C[C@]4(O)C(=O)C(C)=C[C@@H]34)[C@@H]1C2(C)C | 20000 nM | 12.3 | 122000 nM | > 3 | 25000 nM | –
CCCCCCCCCC(=O)O[C@@]12[C@H](O)[C@@H](C)[C@@]3(O)[C@@H](C=C(CO)C[C@]4(O)C(=O)C(C)=C[C@@H]34)[C@@H]1C2(C)C | 2200 nM | 9.7 | 900 nM | 130 | 150 nM | –
CCCCCCCCCCCCCC(=O)O[C@@]12[C@H](O)[C@@H](C)[C@@]3(O)[C@@H](C=C(CO)C[C@]4(O)C(=O)C(C)=C[C@@H]34)[C@@H]1C2(C)C | 990 nM | 9 | 240 nM | 107 | 78 nM | –
CCCCCC(=O)O[C@@H]1[C@@H](C)[C@@]2(O)[C@@H](C=C(CO)C[C@]3(O)C(=O)C(C)=C[C@@H]23)[C@@H]2C(C)(C)[C@]12OC(=O)CCCCC | 3200 nM | 1.8 | 7 nM | 2890 | 1.2 nM | –
CCCCCCCCCC(=O)O[C@@H]1[C@@H](C)[C@@]2(O)[C@@H](C=C(CO)C[C@]3(O)C(=O)C(C)=C[C@@H]23)[C@@H]2C(C)(C)[C@]12OC(=O)CCCCCCCCC | 6 nM | 686 | 1.2 nM | 754 | 0.2 nM | –
C/C=C(\C)C(=O)O[C@@H]1[C@@H](C)[C@@]2(O)[C@@H](C=C(CO)C[C@]3(O)C(=O)C(C)=C[C@@H]23)[C@@H]2C(C)(C)[C@]12OC(=O)CCCCCCCCC | 1100 nM | 3.3 | 1.5 nM | 600 | 0.2 nM | –
CNc1ccccc1C(=O)O[C@@H]1[C@@H](C)[C@@]2(O)[C@@H](C=C(CO)C[C@]3(O)C(=O)C(C)=C[C@@H]23)[C@@H]2C(C)(C)[C@]12OC(C)=O | 15000 nM | 1.1 | 9 nM | 749 | 3000 nM | –
CC(=O)OCC1=C[C@H]2[C@@H]3C(C)(C)[C@]3(OC(C)=O)[C@H](O)[C@@H](C)[C@]2(O)[C@@H]2C=C(C)C(=O)[C@@]2(O)C1 | 24600 nM | 1.7 | > 279000 nM | 1 | 243000 nM | –
CCCCCCCCC(=O)O[C@@H]1[C@@H](C)[C@@]2(O)[C@@H](C=C(COC(=O)Cc3ccc(O)c(OC)c3)C[C@]3(O)C(=O)C(C)=C[C@@H]23)[C@@H]2C(C)(C)[C@]12OC(=O)CCCCCCCC | 600 nM | 3.7 | 36 nM | 483 | 4 nM | –
CC(=O)OCC1=C[C@H]2[C@@H]3C(C)(C)[C@]3(OC(C)=O)[C@H](OC(C)=O)[C@@H](C)[C@]2(O)[C@@H]2C=C(C)C(=O)[C@@]2(O)C1 | 32600 nM | 2.2 | 27400 nM | > 9 | 6600 nM | –
CCCC(=O)O[C@@H]1[C@@H](C)[C@@]2(O)[C@@H](C=C(C=O)C[C@]3(O)C(=O)C(C)=C[C@@H]23)[C@@H]2C(C)(C)[C@]12OC(=O)CCC | 13100 nM | 2.7 | > 20000 nM | – | > 35000 nM | –
CCCCCCCCCCCCCC(=O)O[C@@H]1[C@@H](C)[C@@]2(O)[C@@H](C=C(C=O)C[C@]3(O)C(=O)C(C)=C[C@@H]23)[C@@H]2C(C)(C)[C@]12OC(C)=O | 700 nM | 5.9 | 3300 nM | 5 | 1200 nM | –
C/C=C(/C)C(=O)O[C@H]1C(C)=C[C@]23C(=O)[C@@H](C=C(CO)[C@@H](O)[C@]12O)[C@H]1[C@@H](C[C@H]3C)C1(C)C [INGENOL MEBUTATE] | 22900 nM | 2.3 | 17 nM | 7850 | 9 nM | –
CC1=C[C@]23C(=O)[C@@H](C=C(CO)[C@@H](O)[C@]2(O)[C@H]1O)[C@H]1[C@@H](C[C@H]3C)C1(C)C [INGENOL] | 30100 nM | 4.8 | 209000 nM | > 2 | 131000 nM | –
CCCCCCCCCCCCCC(=O)O[C@@H]1[C@@H](C)[C@@]2(O)[C@@H](C=C(CO)C[C@]3(O)C(=O)C(C)=C[C@@H]23)[C@@H]2C(C)(C)[C@]12OC(C)=O [PHORBOL MYRISTATE ACETATE] | – | 1960 | 0.9 nM | 220 | 0.7 nM | –
CC1=C[C@H]2[C@@]3(O)[C@H](C)[C@@H](O)[C@]4(O)[C@H]([C@@H]3C=C(CO)C[C@]2(O)C1=O)C4(C)C [PHORBOL] | > 343000 nM | > 1 | > 343000 nM | > 1 | > 343000 nM | –
CC(=O)O[C@@]12C[C@@H](C)[C@@]3(O)[C@@H](C=C(CO)C[C@]4(O)C(=O)C(C)=C[C@@H]34)[C@@H]1C2(C)C [PROSTRATIN] | 2700 nM | 22.8 | 1900 nM | 171 | 900 nM | –
C=C(C)[C@]12C[C@@H](C)[C@@]34O[C@](Cc5ccccc5)(O[C@@H]1[C@@H]3C=C(COC(=O)Cc1ccc(O)c(OC)c1)C[C@]1(O)C(=O)C(C)=C[C@@H]41)O2 [RESINIFERATOXIN] | 1800 nM | 2.3 | 26000 nM | 8 | 22600 nM | –
Cc1cn([C@H]2C[C@H](N=[N+]=[N-])[C@@H](CO)O2)c(=O)[nH]c1=O [ZIDOVUDINE] | – | – | 7100 nM | 3520 | 6000 nM | > 4180
